Results taken from ChEMBL document CHEMBL1212724, “Rapid selection of cyclic peptides that reduce alpha-synuclein toxicity in yeast and animal models” (Nat Chem Biol, 2009).
Active and inactive are the calls of the source. No cut-off for these calls is given here. Bridge positions count the residues as written; N and C are the ends. Peptide text beside a SMILES is read from it.

What was measured:
Saccharomyces cerevisiae = assay: Effect on lacZ expression in yeast after 36 to 48 hrs by Gal1 reporter gene assay; type: functional, organism-based
In short: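 GAL1::LacZ yeast (freshly integrated) grown on galactose plates; single colonies picked at 36–48 h, washed, normalized to OD600 0.4–0.8. CPRG substrate buffer (100 mM HEPES pH 7.25, 150 mM NaCl, 0.5% SDS, 0.75 mg/mL CPRG) added, shaken 30–120 min at room temperature. Absorbance read at 578 nm and corrected for yeast optical density.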

[1] = biological target: Alpha-synuclein (Homo sapiens) (UniProt P37840); assay: Inhibition of alpha-synuclein-mediated dopaminergic neurodegeneration in Caenorhabditis elegans transfected with human alpha-synuclein
In short: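 Age-synchronized transgenic worms expressing α-syn and GFP from the Pdat-1 promoter in DA neurons, with extrachromosomal mCP arrays; three independent lines per strain. Six anterior DA neurons (4 CEP, 2 ADE) scored at day 7 on 2% agarose pads with 2 mM levamisole, by epifluorescence. An animal with any dendrite, axon or cell body loss counted as degenerating. 30 worms per trial, three trials per line.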

[2] = biological target: Alpha-synuclein (Homo sapiens) (UniProt P37840); assay: Inhibition of human alpha-synuclein-mediated accumulation of stalled vesicle pools in yeast transfected with human alpha-synuclein after 8 to 12 hrs by electron microscopy
[3] = biological target: Alpha-synuclein (Homo sapiens) (UniProt P37840); assay: Inhibition of alpha-synuclein-mediated toxicity in yeast transfected with human alpha-synuclein by spotting assay
In short: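 Haploid W303 IntTox strain carrying integrated GAL1-driven human α-syn-YFP, transformed with CP plasmids by lithium acetate heat shock. At least three independent transformants tested. Cells serially diluted and plated on galactose medium to induce α-syn, then growth scored.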

[4] = biological target: Huntingtin (Homo sapiens) (UniProt P42858); assay: Inhibition of huntingtin-mediated toxicity in yeast transfected with human huntingtin by spotting assay
Sequence of Huntingtin (Homo sapiens) (P42858 whole entry): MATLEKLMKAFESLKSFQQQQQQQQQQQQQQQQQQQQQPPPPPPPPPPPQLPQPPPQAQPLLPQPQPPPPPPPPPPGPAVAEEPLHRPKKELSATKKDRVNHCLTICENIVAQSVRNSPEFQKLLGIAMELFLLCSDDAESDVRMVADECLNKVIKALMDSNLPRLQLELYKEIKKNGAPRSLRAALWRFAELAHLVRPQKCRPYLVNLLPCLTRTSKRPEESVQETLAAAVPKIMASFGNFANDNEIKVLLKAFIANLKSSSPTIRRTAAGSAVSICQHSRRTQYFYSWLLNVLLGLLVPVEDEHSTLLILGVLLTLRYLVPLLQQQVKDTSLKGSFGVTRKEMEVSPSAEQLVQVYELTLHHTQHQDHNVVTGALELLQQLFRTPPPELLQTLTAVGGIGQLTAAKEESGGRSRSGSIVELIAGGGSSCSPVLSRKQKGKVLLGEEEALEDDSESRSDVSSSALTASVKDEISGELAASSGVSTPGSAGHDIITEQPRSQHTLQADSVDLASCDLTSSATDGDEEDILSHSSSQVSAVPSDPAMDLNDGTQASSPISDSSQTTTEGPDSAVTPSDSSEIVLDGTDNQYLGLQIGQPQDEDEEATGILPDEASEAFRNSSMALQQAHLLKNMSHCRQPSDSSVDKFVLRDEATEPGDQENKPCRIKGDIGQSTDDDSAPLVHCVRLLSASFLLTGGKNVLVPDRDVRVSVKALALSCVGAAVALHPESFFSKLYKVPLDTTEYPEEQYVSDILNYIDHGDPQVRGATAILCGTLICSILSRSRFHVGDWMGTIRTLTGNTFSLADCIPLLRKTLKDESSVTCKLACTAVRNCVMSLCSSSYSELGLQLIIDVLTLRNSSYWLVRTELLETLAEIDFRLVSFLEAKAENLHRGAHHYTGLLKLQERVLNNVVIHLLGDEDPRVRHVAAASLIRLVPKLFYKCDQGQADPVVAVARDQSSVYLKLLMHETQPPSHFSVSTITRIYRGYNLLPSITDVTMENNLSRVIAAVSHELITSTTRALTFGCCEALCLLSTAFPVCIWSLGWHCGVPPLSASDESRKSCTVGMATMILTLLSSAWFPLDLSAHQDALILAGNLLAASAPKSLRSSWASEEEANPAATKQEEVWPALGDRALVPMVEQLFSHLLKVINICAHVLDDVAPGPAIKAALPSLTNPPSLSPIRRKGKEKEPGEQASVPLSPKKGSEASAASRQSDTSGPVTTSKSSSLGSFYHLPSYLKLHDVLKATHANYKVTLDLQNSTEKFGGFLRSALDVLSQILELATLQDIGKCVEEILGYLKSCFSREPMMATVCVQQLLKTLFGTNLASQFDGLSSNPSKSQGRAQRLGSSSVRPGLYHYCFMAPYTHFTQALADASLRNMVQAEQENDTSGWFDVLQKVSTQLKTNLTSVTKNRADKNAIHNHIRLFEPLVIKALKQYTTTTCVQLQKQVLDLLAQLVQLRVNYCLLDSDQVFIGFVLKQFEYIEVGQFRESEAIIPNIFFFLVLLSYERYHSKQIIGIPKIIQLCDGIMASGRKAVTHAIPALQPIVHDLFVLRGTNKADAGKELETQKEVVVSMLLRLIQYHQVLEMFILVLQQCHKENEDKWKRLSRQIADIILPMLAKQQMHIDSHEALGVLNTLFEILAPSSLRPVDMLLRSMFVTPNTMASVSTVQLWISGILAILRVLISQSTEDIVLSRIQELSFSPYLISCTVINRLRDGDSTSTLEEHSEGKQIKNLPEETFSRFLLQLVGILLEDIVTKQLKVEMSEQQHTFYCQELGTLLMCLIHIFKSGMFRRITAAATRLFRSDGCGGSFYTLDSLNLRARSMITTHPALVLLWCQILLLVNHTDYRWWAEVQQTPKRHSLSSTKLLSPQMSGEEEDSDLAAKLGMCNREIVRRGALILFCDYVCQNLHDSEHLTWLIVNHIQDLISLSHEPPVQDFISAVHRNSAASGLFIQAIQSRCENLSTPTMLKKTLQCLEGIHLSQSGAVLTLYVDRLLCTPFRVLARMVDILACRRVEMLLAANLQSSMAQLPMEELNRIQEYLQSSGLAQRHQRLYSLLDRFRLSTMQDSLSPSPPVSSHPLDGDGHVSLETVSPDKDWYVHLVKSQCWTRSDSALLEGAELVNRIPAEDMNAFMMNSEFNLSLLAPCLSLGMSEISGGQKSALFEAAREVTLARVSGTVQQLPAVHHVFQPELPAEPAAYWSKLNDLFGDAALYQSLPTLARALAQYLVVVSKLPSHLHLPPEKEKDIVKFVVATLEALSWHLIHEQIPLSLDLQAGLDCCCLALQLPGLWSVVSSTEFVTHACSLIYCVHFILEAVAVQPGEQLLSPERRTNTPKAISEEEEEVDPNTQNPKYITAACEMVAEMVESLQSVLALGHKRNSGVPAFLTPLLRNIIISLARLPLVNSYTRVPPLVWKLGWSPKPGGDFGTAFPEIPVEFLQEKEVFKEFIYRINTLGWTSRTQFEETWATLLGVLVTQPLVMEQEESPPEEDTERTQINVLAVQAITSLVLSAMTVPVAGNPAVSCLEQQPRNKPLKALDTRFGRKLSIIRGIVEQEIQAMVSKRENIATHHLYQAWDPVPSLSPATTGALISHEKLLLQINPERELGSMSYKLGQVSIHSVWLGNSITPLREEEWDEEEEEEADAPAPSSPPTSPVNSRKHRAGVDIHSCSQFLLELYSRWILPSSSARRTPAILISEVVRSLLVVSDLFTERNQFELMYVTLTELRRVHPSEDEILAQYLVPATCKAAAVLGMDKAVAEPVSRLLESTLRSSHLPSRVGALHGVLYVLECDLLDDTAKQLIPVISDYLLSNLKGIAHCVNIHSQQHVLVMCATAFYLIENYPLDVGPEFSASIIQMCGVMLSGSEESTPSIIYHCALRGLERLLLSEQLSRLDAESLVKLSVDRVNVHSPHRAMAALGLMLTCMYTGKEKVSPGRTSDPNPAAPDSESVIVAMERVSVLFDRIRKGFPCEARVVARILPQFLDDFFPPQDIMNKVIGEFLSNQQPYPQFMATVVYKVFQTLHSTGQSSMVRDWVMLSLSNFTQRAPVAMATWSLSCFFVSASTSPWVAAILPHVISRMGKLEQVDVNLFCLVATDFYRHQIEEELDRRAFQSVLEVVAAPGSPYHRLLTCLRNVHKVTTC

Row | percent of animals without neurodegeneration [1] | Activity [2] | inhibition [1] | Compound | Activity (Saccharomyces cerevisiae) | inhibition [3] | Activity [4]
1 | 24% | inactive | – | CC(C)C[C@@H]1NC(=O)[C@H](C)NC(=O)[C@@H](N)CSSC[C@@H](C(=O)N[C@@H](CC(=O)O)C(=O)N2CCC[C@H]2C(=O)N[C@@H](Cc2c[nH]c3ccccc23)C(=O)N[C@@H](Cc2c[nH]c3ccccc23)C(=O)O)NC1=O (H-CALCDPWW-OH; disulfide 1-4) | inactive | Active | inactive
2 | – | – | inactive | CC(C)[C@H](NC(=O)[C@H](CCCNC(=N)N)NC(=O)[C@@H](NC(=O)[C@H](CO)NC(=O)[C@H](CS)NC(=O)[C@H](Cc1c[nH]c2ccccc12)NC(=O)[C@@H]1CCCN1C(=O)[C@H](C)N)[C@@H](C)O)C(=O)O (H-APWCSTRV-OH) | – | – | –
3 | – | – | inactive | CC(C)C[C@H](NC(=O)[C@H](C)NC(=O)[C@H](C)N)C(=O)N[C@@H](CS)C(=O)N[C@@H](CC(=O)O)C(=O)N1CCC[C@H]1C(=O)N[C@@H](Cc1c[nH]c2ccccc12)C(=O)N[C@@H](Cc1c[nH]c2ccccc12)C(=O)O (H-AALCDPWW-OH) | – | – | –
4 | 26% | inactive | – | CC(C)[C@H](NC(=O)[C@H](CCCNC(=N)N)NC(=O)[C@@H](NC(=O)[C@H](CO)NC(=O)[C@@H]1CSSC[C@H](N)C(=O)N2CCC[C@H]2C(=O)N[C@@H](Cc2c[nH]c3ccccc23)C(=O)N1)[C@@H](C)O)C(=O)O (H-CPWCSTRV-OH; disulfide 1-4) | inactive | Active | inactive

Second part, the compound before the results:

Row | Compound | percent of animals without neurodegeneration [1] | Activity [2] | inhibition [1] | Activity (Saccharomyces cerevisiae) | inhibition [3] | Activity [4]
5 | CC(C)[C@H](NC(=O)[C@H](CCCNC(=N)N)NC(=O)CNC(=O)[C@H](CO)NC(=O)[C@@H]1CSSC[C@H](N)C(=O)N2CCC[C@H]2C(=O)N[C@@H](Cc2c[nH]c3ccccc23)C(=O)N1)C(=O)O (H-CPWCSGRV-OH; disulfide 1-4) | – | – | – | – | Active | –
6 | CC(C)[C@H](NC(=O)[C@H](CCCNC(=N)N)NC(=O)[C@H](C)NC(=O)[C@H](CO)NC(=O)[C@@H]1CSSC[C@H](N)C(=O)N2CCC[C@H]2C(=O)N[C@@H](Cc2c[nH]c3ccccc23)C(=O)N1)C(=O)O (H-CPWCSARV-OH; disulfide 1-4) | – | – | – | – | Active | –
